# This is one part of a sample in which hits are shown more often than they occur.
# DTT redox prof: compounds producing H2O2 with reducing agent – biochemical, NIH compound library profiling, artefact control for MLSCN library redox annotation, primary screen; DTT-dependent redox cycling H2O2, phenol red/HRP absorbance; 100% = 100 µM peroxide control, 0% = buffer; activation, % at 10 µM; 200,000 tested, 0.03% active;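 active means activation of at least 50% relative to the plate's high and low controls in the primary single-dose screen; inactive means activation below 50%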;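 further: compound incubated with DTT at 0.8 mM final as the reducing agent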
# MPTP block: inhibitors of mitochondrial permeability transition pore. isolated mouse mitochondria, Ca2+ swelling absorbance, 30 min. inhibition, % at 10 µM. 360,000 tested, 1.4% active. AID 602449;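 active means inhibition of 50% or more, scaled per plate between neutral and stimulator controls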;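 further: 0% = DMSO wells given calcium and 100% = 1 mM EGTA wells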
# Hep lipid drop: hepatic lipid droplet formation modulation; AML12 mouse hepatocytes, oleate lipid droplets, BODIPY imaging; inhibition, % at 6.5 µM; 240,000 tested, 0.4% active; AID 1656;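 active means lipid droplet intensity inhibited by at least 50%, with more than 500 cells counted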
#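 Material – AML12 mouse liver cells · Also added – oleate loading, 100 µM · Compound dosing – 6.5 µM single-point dosing · Times – overnight treatment with compound plus oleate · Measured by – fluorescence imaging, 20x objective, two fields per well · Read-out – percent inhibition of filter-corrected integrated lipid droplet intensity per well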
# Lmaj promast: Leishmania major promastigote growth inhibition; Leishmania major promastigotes, resazurin fluorescence viability; inhibition, % at 10 µM; 200,000 tested, 9% active; AID 1063; in the data active means inhibition above about 50%;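 further: promastigotes grown with compound for 44 hours at 28 °C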
# T cruzi inh: blocks replication of Trypanosoma cruzi; 300,000 tested, 1.4% active; AID 1885; inhibition, % (concentration not given with the values); T. cruzi beta-gal in NIH3T3, luminescence, 90 h;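 active means mean inhibition across valid replicates above about 55%, limit read from the data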;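 further: signal also drops with host cell toxicity which is not excluded here; 0% = plate median of DMSO wells and 100% = zero luminescence signal; higher percent means less beta-gal luminescence so fewer parasites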
#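 System: Mouse NIH/3T3 fibroblasts infected with β-gal-expressing T. cruzi Tulahuen C4 | Quantity: NIH/3T3 cells, 5,000 per well | Reagent: 5000 reporter trypomastigotes per well | Dosing: Compound pinned at 50 nL/well, DMSO | Schedule: 3 h host attachment, then at least 90 h co-culture | Detection: GalScreen luminescence, 60 min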
# MPTP counter: Rhodamine 123 counter-screen of mitochondrial pore hits. shares compounds with MPTP block. isolated mitochondria, membrane potential, Rhodamine 123 fluorescence. inhibition, % at 10 µM. 5,000 tested, 78% active; in the data active means inhibition above about 22%;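 further: 0% = DMSO vehicle and 100% = positive control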
# MPTP abs DR: MPTP inhibition, dose response swelling confirmation | shares compounds with MPTP block | isolated mitochondria swelling, absorbance | IC50, µM | 780 tested, 58% active | AID 651561; in the data active means IC50 below about 20 µM
# MPTP cs DR: active in counter-screen for permeability transition pore inhibitors; shares compounds with MPTP block; isolated mitochondria counterscreen, fluorescence read-out; IC50, µM; 780 tested, 49% active; AID 651564; in the data active means IC50 below about 80 µM
# * = called active by the depositor; i = inactive; . = no result shown.
SMILES,DTT redox prof,MPTP block,Hep lipid drop,Lmaj promast,T cruzi inh,MPTP counter,others
CC(C)=CCc1c(O)cc2c(c1O)C(=O)CC(c1ccc(O)cc1)O2 (stereo not given),.,4,-14,.,-10,.,
COc1ccc(OCC(=O)N2CCN(Cc3nc4cc([N+](=O)[O-])ccc4n3C)CC2)cc1,0,5,6,-5,19,.,
COc1cc2c(cc1OC)C13CCN4C=C5CCOC6CC(=O)N2C1C6C5CC43 (stereo not given),.,0,.,.,.,.,
CCN(CCCl)c1cc(CN(C)C)cc(NC(=O)c2ccc(C(=O)Nc3cc(CN(C)C)cc(N(CC)CCCl)c3)cc2)c1,.,82*,.,.,.,-32,
Cc1cc(OC(=O)c2cccs2)c2c3c(c(=O)oc2c1)CCCC3,0,68*,-19,0,-5,86*,
CC(C)NS(=O)(=O)c1ccc(OCC(=O)N2CCN(Cc3ccc4c(c3)OCO4)CC2)c(Cl)c1,0,54*,-7,56*,11,32*,
Cc1[nH]c2c(C(F)(F)F)cccc2c1CCN,-1,73*,-13,1,-17,-7,MPTP abs DR=i;MPTP cs DR=>80
CNC(C)(C)Cc1ccccc1,.,-1,.,.,.,.,
CS(=O)(=O)NCc1nnc2n1-c1ccc(Cl)cc1C(c1ccccc1)=NC2,0,-3,-12,-7,0,.,
CCOc1cc(C)cc2oc(=O)c3c(c12)CCCC3,.,-1,2,.,-1,.,
c1ccc2c(CN3CCCCC3)c[nH]c2c1,.,3,-22,.,-5,.,
COC(=O)C1=C(c2cccc(OC)c2OC)C[C@@H]2CC[C@H]1N2C(=O)NC1CC1,.,1,.,.,-7,.,
O=C(Nc1ccc(Cl)cc1)O/N=C(\c1ccccc1)c1ccccn1,-7,87*,.,-8,-10,101*,
Cc1cc(OC(=O)c2ccco2)c2c3c(c(=O)oc2c1)CCCC3,3,104*,5,10,-10,87*,
CCN(CC)S(=O)(=O)c1ccc(C)c(NCC(=O)Nc2ccc(C#N)c(Cl)c2)c1,0,77*,-2,25,36,87*,
C[C@H](N)CN1CCc2ccc(Br)cc21,.,-3,.,.,5,.,
CCCCCCCC(=O)NC(Oc1ccccc1[N+](=O)[O-])C(Cl)(Cl)Cl (stereo not given),0,70*,1,-3,-2,59*,
CCN(CC)S(=O)(=O)c1cc(NC(=O)C(C)N2CC=C(c3ccccc3)CC2)ccc1C (stereo not given),1,3,-13,13,52,.,
CCOc1cc(CNCCc2c[nH]c3ccccc23)cc(Cl)c1OC,-1,95*,-84,13,5,16,MPTP abs DR=3.4*;MPTP cs DR=18*
COc1ccc(OCC#CCN2CCC(C)CC2)cc1,0,2,7,23,10,.,
FC(F)(F)c1ccc(NC2=NCCCS2)cc1,.,1,-1,.,32,.,
CCC(=Nc1ccc2c(c1)CCC2)c1c(O)n(C)c(=O)n(C)c1=O,.,-4,.,.,6,.,
Cc1ccc(Cl)cc1N1CCN(CCN)CC1,2,78*,-3,100*,7,-8,MPTP abs DR=12*;MPTP cs DR=>80
CC1Oc2cc3c(-c4c(O)cc(O)c5c(O)c6c(cc45)OC(C)C(C)C6=O)c(O)cc(O)c3c(O)c2C(=O)C1C (stereo not given),.,18,-2,.,-48,.,
CCOC(=O)c1ccc(N=C(CC)c2c(O)n(C)c(=O)n(C)c2=O)cc1,.,90*,5,.,-14,3,MPTP abs DR=2.1*;MPTP cs DR=23*
CNc1ccc2oc(C[C@H]3O[C@@]4(CC[C@H]3C)O[C@H]([C@H](C)C(=O)c3ccc[nH]3)[C@H](C)C[C@H]4C)nc2c1C(=O)O,.,96*,-82,.,28,-23,
C=CCn1c(O)c(C(CC)=Nc2cccc(C(F)(F)F)c2)c(=O)[nH]c1=O,.,3,.,.,-7,.,
O=C(O)C1C2c3ccccc3C(=O)C1(C(=O)O)c1ccccc12 (stereo not given),.,-1,.,.,.,.,
CCOC(=O)C(O)(c1ccc(NC(=O)c2ccc(Cl)c(Cl)c2)cc1)C(F)(F)F (stereo not given),.,36,-15,.,51,.,

# Source: PubChem BioAssay
